What was measured:
Type in all cases: ADME
[1] = Pseudo first order rate constant of the beta-lactam ring cleavage determined from 1H NMR spectra
Summary of the method: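 Oxacephem (about 1×10^-2 M initial) in 0.2 M deuteriated carbonate buffer, pD 10.4, μ = 0.5, held at 35 ± 0.5 °C. β-Lactam loss followed by 1H NMR with 64 acquisitions per spectrum. Pseudo-first-order constant from regression of residual oxacephem fraction against time in hours.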

[2] = Pseudo first order rate constant of the beta-lactam ring cleavage determined from 1H NMR spectra; value is corrected for parallel correction.
Summary of the method: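 Degradation in 0.2 M deuteriated carbonate buffer, pD 10.4, μ = 0.5, 35 °C, oxacephem about 1×10^-2 M. Time courses of parent and products were recorded by 1H NMR. Rate constants came from kinetic analysis of a parallel-reaction scheme fitted to the experimental curves, which separates the OH− contribution to β-lactam cleavage.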

[3] = Pseudo first order rate constant of the beta-lactam ring cleavage determined from UV spectra (pH 10, 35 degree C)
Summary of the method: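 Oxacephem at about 7.5×10^-5 M initial in 0.008 M carbonate buffer, μ = 0.1, 35.0 ± 0.2 °C. Loss of UV absorbance near 260 nm recorded continuously over time. Pseudo-first-order constant for β-lactam cleavage obtained by the Guggenheim method.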

Row | k obs [1] [h⁻¹] | k obs [2] [h⁻¹] | k obs [3] [h⁻¹] | Compound
1 | 0.164 |  | 0.139 | CO[C@@]1(NC(=O)Cc2ccccc2)C(=O)N2C(C(=O)[O-])=C(CO)CO[C@@H]21.[Na+]
2 | 0.192 |  | 0.204 | CO[C@@]1(NC(=O)Cc2ccccc2)C(=O)N2C(C(=O)[O-])=C(CSc3nnnn3C)CO[C@@H]21.[Na+]
3 | 0.11 |  | 0.101 | CO[C@@]1(NC(=O)Cc2ccccc2)C(=O)N2C(C(=O)[O-])=C(CSC)CO[C@@H]21.[Na+]

More lines, now with the values behind:

Row | Compound | k obs [1] [h⁻¹] | k obs [2] [h⁻¹] | k obs [3] [h⁻¹]
4 | CO[C@@]1(NC(=O)Cc2ccccc2)C(=O)N2C(C(=O)[O-])=C(COC(C)=O)CO[C@@H]21.[Na+] | 0.255 | 0.308 | 0.285
5 | CO[C@@]1(NC(=O)Cc2ccccc2)C(=O)N2C(C(=O)[O-])=C(COC(N)=O)COC21.[Na+] (some centres undefined) | 0.45 |  | 0.23
6 | CO[C@@]1(NC(=O)Cc2ccccc2)C(=O)N2C(C(=O)[O-])=C(C)CO[C@@H]21.[Na+] | 0.0484 |  | 0.0346
7 | CO[C@@]1(NC(=O)Cc2ccccc2)C(=O)N2C(C(=O)[O-])=C(CC#N)CO[C@@H]21.[Na+] | 0.289 |  | 0.234
8 | CO[C@@]1([N-]C(=O)Cc2ccccc2)C(=O)N2C(C(=O)[O-])=C(C[n+]3ccccc3)CO[C@@H]21.[Na+] | 1.39 |  | 1.26
9 | COCC1=C(C(=O)[O-])N2C(=O)[C@](NC(=O)Cc3ccccc3)(OC)[C@H]2OC1.[Na+] | 0.204 |  | 0.144
